Compounds with a hit are over-represented: about 0.85% of the library has one in this group of screens.
TRPML3 ag: human TRPML3 channel agonists, primary screen, cell-based, HEK293 TRPML3-YFP, Fluo-8 calcium fluorescence, 3 µM; Mucolipin-3 (Homo sapiens), Q8TDD5; 100% = the carbachol control signal; activation, % at 3 µM; 220,000 tested, 0.29% active;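 active means activation above its plate's cutoff, the mean activation of the plate's test wells plus 3 SD, cut at about 12% in these data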;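 further: 0% = DMSO only wells and 100% = carbachol wells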
Target sequence (Q8TDD5 whole entry, looked up): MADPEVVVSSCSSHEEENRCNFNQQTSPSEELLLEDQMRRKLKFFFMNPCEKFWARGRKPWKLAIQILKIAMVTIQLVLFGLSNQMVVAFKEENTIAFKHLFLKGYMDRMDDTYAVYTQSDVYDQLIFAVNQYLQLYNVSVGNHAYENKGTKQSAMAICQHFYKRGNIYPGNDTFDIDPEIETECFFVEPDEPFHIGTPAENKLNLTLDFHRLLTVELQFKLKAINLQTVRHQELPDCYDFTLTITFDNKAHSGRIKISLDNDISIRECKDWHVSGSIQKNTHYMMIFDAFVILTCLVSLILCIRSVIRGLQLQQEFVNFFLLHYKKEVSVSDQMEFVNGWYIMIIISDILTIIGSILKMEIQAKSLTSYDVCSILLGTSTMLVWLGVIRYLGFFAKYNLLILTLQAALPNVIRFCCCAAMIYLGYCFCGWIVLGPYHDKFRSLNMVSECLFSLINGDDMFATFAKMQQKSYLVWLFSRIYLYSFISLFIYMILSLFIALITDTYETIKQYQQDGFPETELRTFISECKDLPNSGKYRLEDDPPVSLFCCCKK
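Test system: TRPML3-YFP stable HEK293 cells. Doses: single point at 3 µM. Incubation: dye loading 1 h 37 °C then 30 min ambient, 125 s read. Signal: Fluo-8 calcium dye fluorescence, ex 470-495, em 515-575 nm. Measure: percent activation from peak-to-basal fluorescence ratio, scaled between DMSO and carbachol.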
OXTR potentiator: human OXTR potentiators, primary screen, fluorescence, CHO-OTR cells, Fluo-8 calcium; Fluo-8 calcium fluorescence, potentiator mode; 0% = oxytocin EC15, 100% = EC100; AID 2445, 2010; activation, % at 3 µM; Oxytocin receptor (Homo sapiens), P30559; 320,000 tested, 0.061% active;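 active means activation above that plate's cutoff, the mean activation of tested compounds plus 3 SD, cut at about 6.6% in these data, passing the limit was not always enough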;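 further: 100% uses oxytocin at 75 nM as the full agonist control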
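Material: human OTR in CHO cells. Compound: 3.0 µM, one dose. Timing: compound 6 min at room temperature before oxytocin, 100 s read. Evaluation: % activation of max/min ratio relative to oxytocin controls. Replication: single well per compound, singlicate. Signal: Fluo-8 calcium dye fluorescence.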
OXTR agonist: human OXTR agonists, primary screen, fluorescence, CHO-OTR cells, Fluo-8 calcium. Fluo-8 calcium fluorescence; normalized: DMSO 0%, oxytocin 100%. activation, % at 3 µM. 320,000 tested, 0.32% active. AID 2435, 2010;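 active means activation above the mean of all tested compounds plus 3 SD, cutoff set per screening run, cut at about 20% in these data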;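 further: peak over basal fluorescence ratio from a 100 s FLIPR kinetic read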
V1aR counter: agonists of human V1a receptor, primary screen, counter-screen for OXTR agonist project, fluorescence, CHO-V1R cells | Vasopressin V1a receptor (Homo sapiens), P37288 | Fluo-8 calcium fluorescence, agonist mode; 0% DMSO, 100% 3 nM vasopressin | activation, % at 3 µM | 320,000 tested, 0.25% active | AID 2797, 2010;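 active means activation above the mean activation of all tested compounds plus 3 SD, per screening run, cut at about 20% in these data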;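 further: signal is peak over basal fluorescence ratio across a 100 second FLIPR read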
TRPN1 ag: zebrafish TRPN1 channel agonists, primary screen, cell-based, HEK293, calcium fluorescence; HEK293 zebrafish TRPN1-YFP, Fluo-8 calcium fluorescence; 100% = response to 87 µM carbachol; transient receptor potential cation channel N1 (TRPN1/NompC), Danio rerio; 220,000 tested, 0.18% active; activation, % at 3 µM;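 active means activation above its plate's cutoff, the mean activation of test wells on that plate plus 3 SD, cut at about 19% in these data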;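 further: 0% = DMSO alone and 100% = 87 µM carbachol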
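Assay system: Zebrafish TRPN1-YFP in HEK293 cells | Incubation: Dye loading 1 h at 37 °C, then 30 min room temperature | Measured by: Kinetic Fluo-8 fluorescence, ex 470-495, em 515-575 nm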
CRFBP-R2 agonist: agonists of CRF-BP/CRF-R2 complex, primary screen, cell-based, HEK293, calcium dye fluorescence, uHTS; CRF-binding protein / CRF receptor 2 complex (human); activation, % at 13.2 µM; 350,000 tested, 0.46% active; calcium dye fluorescence (FLIPR); percent of saturating CRF peptide response;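 active means activation of at least 50%, plus an integration ratio under a set limit after plate pattern correction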;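 further: plate controls were neutral control wells without compound for no effect and CRF at EC100 for full effect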
TRPN1 counter: zebrafish TRPN1 channel agonists, counter-screen for TRPML3 agonist project, cell-based, HEK293 TRPN1-YFP, Fluo-8 calcium | shares compounds with TRPML3 ag | Fluo-8 calcium fluorescence; scaled: carbachol wells 100%, DMSO wells 0% | activation, % at 3 µM | 310 tested, 10% active;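 active means mean activation over replicates above a set limit taken from the earlier TRPN1 channel primary screen, cut at about 19% in these data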;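 further: 100% = carbachol and 0% = 0.3% DMSO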
TRPML3 confirm: human TRPML3 channel agonists, confirmation, cell-based, HEK293 TRPML3-YFP, Fluo-8 calcium, triplicate; activation, % at 3 µM; shares compounds with TRPML3 ag; 310 tested, 80% active; Fluo-8 calcium fluorescence; 100% set by carbachol, 0% by DMSO;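 active means activation above a set limit derived from the earlier primary screen, cut at about 12% in these data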
OXTR ag confirm: human OXTR agonists, confirmation, fluorescence, CHO-OTR cells, triplicate; shares compounds with OXTR agonist; Fluo-8 calcium fluorescence, agonist; activation, % at 3 µM; 390 tested, 20% active; AID 434963, 2010;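 active means mean activation above about 20% derived from the earlier single-dose screen, limit read from the data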;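 further: peak over minimum fluorescence ratio per well during a 100 second FLIPR read; 0% = DMSO alone and 100% = oxytocin high control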
V1R ag counter 3x: V1a receptor agonists, calcium signal, counter-screen for OXTR agonist project, triplicate, fluorescence, CHO-V1R cells; shares compounds with OXTR agonist; Fluo-8 calcium fluorescence; activation, % at 3 µM; 390 tested, 10% active;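 active means mean activation over triplicate exceeds the hit threshold set in the earlier primary screen, cut at about 20% in these data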;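 further: peak over basal fluorescence ratio within a 100 second read; 0% = DMSO alone and 100% = 3 nM vasopressin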
An asterisk follows results filed as active; · = not tested or not shown.

SMILES	TRPML3 ag	OXTR potentiator	OXTR agonist	V1aR counter	TRPN1 ag	CRFBP-R2 agonist	TRPN1 counter	TRPML3 confirm	OXTR ag confirm	V1R ag counter 3x
COc1cc2c(Cc3ccccc3)cncc2cc1O	·	·	·	·	·	-4	·	·	·	·
CC1=C/C(=N\OS(=O)(=O)c2ccccc2)C(C)=CC1=O	13*	-22	20*	11	13	69*	20*	42*	9	11
COc1ccc(OC)c(CN2CCN(C(=O)c3ccc(S(=O)(=O)N4CCCCCC4)cc3)CC2)c1	·	·	·	·	·	3	·	·	·	·
COc1ccc(-c2csc(NC(=O)c3ccccc3NS(=O)(=O)c3ccc(F)c(F)c3)n2)cc1	13*	-9	15	10	17	43	27*	17*	·	·
C[C@@H]1CN([C@@H](C)CO)C(=O)CCCn2nncc2CO[C@@H]1CN(C)C(=O)Nc1ccc2c(c1)OCO2	·	·	·	·	·	3	·	·	·	·
CN(CCc1ccccc1)C(=O)c1cccc(NC(=O)Cc2cccc(NC(=O)C3CCCN(C(=O)c4ccccc4)C3)c2)c1 (configuration not stated)	·	·	·	·	·	-1	·	·	·	·
CC(=O)c1sc(NC(=O)C2(F)C(F)(F)C(F)(F)C(F)(F)C(F)(F)C2(F)F)nc1C	22*	-11	21*	11	19	49	31*	16*	16	11
Fc1ccc(Nc2nnc(C(F)(F)F)s2)cc1Cl	17*	-18	10	9	19	20	15	9	·	·
CCCc1ccc(Oc2c(-c3ccc(O)c(C)c3O)n[nH]c2C)cc1	2	-6	20*	16	10	5	·	·	22*	13
c1ccc2c(c1)OCCOCCOCCOCCOCCOc1ccccc1OCCOCCOCCO2	12*	-11	21*	13	11	60*	25*	11	10	12
COc1cc(C(=O)NCc2cccnc2)ccc1OCC(=O)Nc1cccc(C(F)(F)F)c1	·	-8	23*	18	·	-1	·	·	7	8
O=C(Nc1nnc(-c2ccc(Cl)cc2)o1)Nc1ccccc1Cl	1	-7	-2	0	0	1	·	·	·	·
CCCN1C=CC(=CC=C(C#N)C#N)C=C1	1	-8	21*	14	2	94*	·	·	23*	36*
Cc1ccccc1-n1ncc2c1CC(C)(C)CC2NC(=O)CCN1CCCCC1=O (configuration not stated)	·	-8	-1	2	·	2	·	·	·	·
Cc1cnc(C(=O)OC(C)C(=O)Nc2ccccc2-c2ccccc2)cn1 (configuration not stated)	·	-13	-2	-1	·	0	·	·	·	·
COc1ccc(/C=C(/NC(=O)c2ccccc2)C(=O)N2CCCC2)cc1OC	·	-13	28*	2	·	0	·	·	1	0
CCC1=C(NCc2ccccc2)COC1=O	·	·	·	·	·	-1	·	·	·	·

Assay outcomes (PubChem BioAssay)
